Source: PubChem (several laboratories)
Hits are enriched below; roughly 2.3% of the tested compounds scored in any of these assays.
HNF4A DNA FP: change in binding of human HNF4A to DNA, primary screen, biochemical, fluorescence polarization, FITC-DNA; Hepatocyte nuclear factor 4-alpha (Homo sapiens), P41235; 1 h; activity change, % at 10 µM; 360,000 compounds, 0.3% hits; in the data active = activity change above about 30%, passing the limit was not always enough
Target sequence (P41235 whole entry, looked up): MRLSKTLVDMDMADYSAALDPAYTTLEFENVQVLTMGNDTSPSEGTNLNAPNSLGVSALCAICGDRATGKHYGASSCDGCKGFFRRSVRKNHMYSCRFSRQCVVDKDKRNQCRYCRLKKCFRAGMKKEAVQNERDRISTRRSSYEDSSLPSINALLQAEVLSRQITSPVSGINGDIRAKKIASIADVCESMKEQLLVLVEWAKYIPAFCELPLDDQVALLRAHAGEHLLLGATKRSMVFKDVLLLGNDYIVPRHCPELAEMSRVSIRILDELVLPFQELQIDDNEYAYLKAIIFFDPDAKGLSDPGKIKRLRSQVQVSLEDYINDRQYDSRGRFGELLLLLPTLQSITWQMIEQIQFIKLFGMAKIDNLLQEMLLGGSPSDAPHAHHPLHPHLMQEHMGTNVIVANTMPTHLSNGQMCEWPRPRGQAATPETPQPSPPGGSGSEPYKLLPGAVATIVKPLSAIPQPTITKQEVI
CRFR2-BP ag: agonists of CRF-BP/CRF-R2 complex, primary screen, cell-based, HEK293, calcium dye fluorescence, uHTS. CRF-binding protein / CRF receptor 2 complex (human). calcium dye fluorescence (FLIPR); percent of saturating CRF peptide response. activation, % at 13.2 µM. 350,000 compounds, 0.46% hits. AID 588473, 2011;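 active = activation of at least 50%, plus an integration ratio under a set limit after plate pattern correction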;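 also: plate controls were neutral control wells without compound for no effect and CRF at EC100 for full effect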
CSN inh: inhibitors of CSN-mediated cullin deneddylation, primary screen, biochemical, fluorescence polarization, uHTS. Purified CSN, SCF-Nedd8-OG deneddylation. inhibition, % at 12.5 µM. 360,000 compounds, 0.38% hits;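 active = pattern-corrected inhibition above about 35%, with an unprinted fluorescence ratio check between 0.5 and 1.5, limit read from the data, passing the limit was not always enough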;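 also: 0% = enzyme with substrate and 100% = substrate without enzyme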
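Test system: Human Csn5 produced in HEK293T cells | Compound: 12.5 µM single point | Times: 90 min, room temperature | Signal: Fluorescence polarization readout | Read-out basis: % inhibition of substrate cleavage by Csn5 | Controls: no-enzyme wells high, enzyme-with-substrate wells low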
TPT1 inh: Candida albicans TPT1 enzyme inhibitors, primary screen, biochemical, fluorescence polarization | tRNA 2'-phosphotransferase TPT1 (Candida albicans SC5314) | recombinant caTPT1, FP RNA substrate dephosphorylation | inhibition, % at 5 µM | 300,000 compounds, 0.81% hits | AID 1962, 2009;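 active = inhibition above the mean of all tested compounds plus 3 SD, set per screening campaign, cut at about 24% in these data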;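 also: plate controls were DMSO alone for no effect and ferristatin control at 100 nM for full effect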
CRFBP-R2 block: antagonists of CRF-BP/CRF-R2 complex, primary screen, cell-based, HEK293, calcium dye fluorescence, uHTS; inhibition, % at 11.8 µM; AID 588475, 2011; CRF-induced calcium fluorescence; 350,000 compounds, 0.59% hits;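 active = inhibition of the ligand-induced calcium signal above about 50% at the single tested concentration, limit read from the data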
Rpn11 block: Rpn11 (PSMD14) deubiquitinase inhibitors, primary screen, biochemical, fluorescence polarization, uHTS. 26S proteasome non-ATPase regulatory subunit 14 (Homo sapiens), O00487. human 26S proteasome, Ub4-pepOG fluorescence polarization; 20S core pre-blocked with epoxomicin. calls only at 20 µM. 360,000 compounds, 0.59% hits;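 active = inhibition at 20 µM, scaled to each plate's controls, above about 33%, limit read from the data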
* = called active by the depositor; i = inactive; · = no result shown; + = active, no number.

SMILES	HNF4A DNA FP	CRFR2-BP ag	CSN inh	TPT1 inh	CRFBP-R2 block	Rpn11 block
CS(=O)(=O)Nc1ccccc1C(=O)NCc1ccccc1Cl	-1	2	-7	0	61*	i
COc1cc(C2C(C#N)=C(N)OC3=C2C(=O)CCC3)c([N+](=O)[O-])cc1OC (stereo not given)	-97	26	-9	-44	-6	i
Oc1ccccc1-c1cc(C(F)(F)C(F)F)nc(-c2ccccc2)n1	0	2	0	-1	-78	i
C/C=C\C=C/C(=O)Nc1cccc(C2=NOC3(C2)C[C@@H](C(N)=O)N(C(=O)/C=C/CC)C3)c1 (stereo not given in full)	-4	-1	3	1	0	i
Cc1ccc(CNC(=O)c2ccc(CN3CCOCC3)cc2)cc1	1	0	4	1	-11	i
COc1ccc(Br)cc1CN1CCN(Cc2c[nH]c3ccccc23)CC1	59*	2	6	-2	-24	i
CCc1ccc(-c2cc(C(=O)N3N=C(C(F)F)CC3(O)C(F)F)c3ccccc3n2)cc1 (stereo not given)	0	0	-1	-1	-48	i
CCc1ccc(NC(=O)C(C)OC(=O)/C=C/c2ccc(O)c(OC)c2)cc1 (stereo not given)	2	92*	-7	·	-66	i
COc1cc(/C=C2/C(=O)ON=C2c2ccccc2)ccc1O	0	4	9	4	56*	i
COc1ccc(C(=O)NC(=S)NNC(=O)c2ccccc2C)cc1	-1	116*	-7	4	31	i
COCc1cc(=O)n2[nH]c(-c3cccc(Br)c3)cc2n1	0	-2	3	4	17	i
CC(C)(O)C(=O)N=Nc1c(O)[nH]c2ccccc12	0	-1	1	0	-7	i
CCc1ccccc1N1C(=O)C2CC(C)=C(C)CC2C1=O (stereo not given)	-2	0	-3	1	50*	i
COc1ccc(NC(=O)CN(C)C(=O)c2cccc(S(=O)(=O)N3CCN(c4ccc(F)cc4)CC3)c2)cc1	-2	0	-1	·	79*	i
NC(=S)N/N=C/c1coc2cc(Br)ccc2c1=O	-3	0	3	-1	0	+
COCc1cc(=O)n2[nH]c(-c3ccccc3)cc2n1	-2	-4	-5	0	79*	i
COc1ccc(/C=C/c2nc3sc4c(c3c(=O)o2)CCC4)cc1	191	36	110	-3	-25	·
O=C(NC(C(=O)N/N=C/c1cccnc1)c1n[nH]c(=O)c2ccccc12)c1ccccc1 (stereo not given)	-36	96*	3	2	-58	i
O=C(Nc1ncccn1)c1ccc([N+](=O)[O-])o1	78*	-1	64*	6	13	·
C/C(=N\n1c(C)nc2ccccc2c1=O)c1ccc(N)cc1	-4	1	-1	0	-7	i
COc1ccc(NC(=O)c2cc(C(=O)Nc3ccc(OC)cc3OC)cc([N+](=O)[O-])c2)c(OC)c1	-1	7	2	2	50*	i
Cn1c(=O)c2[nH]c(-c3ccccc3)c(O)c2n(C)c1=O	-26	70*	-32	-72	-43	i
CCCCCCc1cc2cc(C(=O)NCc3ccccc3)c(=N)oc2cc1O	81	175*	54*	22	-109	·
O=S(=O)(c1cccc2nsnc12)N1CCc2ccccc2C1	-3	-4	4	0	52*	i
NC(=S)c1cc2cc(Br)ccc2oc1=O	1	-3	-7	-4	0	i
SMILES	HNF4A DNA FP	CRFR2-BP ag	CSN inh	TPT1 inh	CRFBP-R2 block	Rpn11 block
COc1ccc(/C=N/NC(=O)C2C(=O)NCC2c2ccccc2)c(OC)c1 (stereo not given)	0	3	-2	-2	-10	i
COc1cc(-c2onc3ccc(Br)cc23)cc(OC)c1OC	43*	1	-6	2	11	i
COc1ccc(CN2CCC(N3CC(C)OC(C)C3)CC2)c(OC)c1 (stereo not given)	-1	-1	-6	·	5	i
N#CC1=C(N)SC(N)=C(C#N)C1CCc1ccccc1	125	103*	26	119*	-41	·
CC(C)C(Sc1nc(-c2ccccc2)cc(-c2ccccc2)c1C#N)C(=O)O (stereo not given)	-2	0	7	-1	68*	i
CCCNCCC(c1ccco1)c1ccccc1OC (stereo not given)	1	0	-5	1	56*	i
Cc1cc(C)n2nc(/C(C#N)=C/c3ccccc3)c(C#N)c2n1	3	2	4	·	99*	i
CN(C)CCCNc1nc2cc(-c3ccsc3)sc2c(=O)n1C	4	·	0	·	·	i
COc1ccc(-c2csc(NC(=O)CSc3nc(C)cs3)n2)cc1	-2	1	-2	1	38	i
CC1(C)CC(=O)C2=C(C1)OC(N)=C(C#N)C2CCc1ccccc1 (stereo not given)	-3	0	4	-3	-4	i
O=C(CCNC(=O)OCc1ccccc1)NC1CCCCC1	0	-5	-1	1	6	i
CC1=Nc2ccccc2/C1=C/c1c(N)n2c(S(=O)(=O)CC(C)C)nsc2nc1=O	-1	-2	2	·	61*	i
CCc1ccc(/C(C)=N/NC(=O)CNC(=O)/C=C/c2ccco2)cc1	-60	1	38*	1	7	·
Cc1cc(C(=O)CN2C(=O)NC(C)(CC(C)C)C2=O)c(C)n1-c1ccc2c(c1)OCO2 (stereo not given)	3	-3	-6	4	80*	i
CC(=O)c1ccc(NC(=O)Nc2cccnc2)cc1	1	4	1	·	11	i
Cc1ccc(NS(=O)(=O)c2ccc(C(=O)N3CC(C)OC(C)C3)cc2)cc1 (stereo not given)	-5	83*	3	-5	-29	i
O=S(=O)(NCc1ccccc1)NCc1ccccc1	-2	1	4	-1	15	i
CCOc1cc(CNc2ccccc2SC)ccc1O	·	·	·	2	·	·
CC(NC(=O)c1ccc(F)cc1Cl)C1CC2CCC1C2 (stereo not given)	2	-1	1	-1	3	i
O=C(N/N=C/c1ccncc1)c1cccc(N/N=C/c2ccncc2)c1	-1	1	-4	6	-2	i
